test system: K562; assay: Cytotoxicity against human multidrug-resistant K562 cells after 48 hrs by MTT assay; type: functional, cell-based; conditions: K562, 48 h
Summary of the method: (§1)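 Cells were exposed to drug for 48 h, then given MTT in RPMI-1640 for a further 4 h at 37 °C. Formazan was dissolved in DMSO and absorbance read at 570 nm after 5 min. Each assay was run in triplicate in three independent experiments. IC50 (50% inhibition of viability) was computed by dose-effect analysis.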

`CCn1c2ccncc2c2cc(C(=O)c3ccccc3)ccc21` and `CCn1c2ccncc2c2cc(C(=O)c3ccccc3Cl)ccc21` are within 1.5-fold of each other in IC50: 9090 nM for the first, 7080 nM for the second.

Going from `CCn1c2ccncc2c2cc(C(=O)c3ccc(S(C)(=O)=O)cc3)ccc21` to `CCn1c2ccncc2c2cc(C(=O)c3ccc(Cl)cc3)ccc21`, the IC50 rises from 660 nM to 1580 nM (2.4-fold). The first is the more potent here.

Compared with `CCn1c2ccncc2c2cc(C(=O)c3ccc(N)cc3)ccc21`, `CCn1c2ccncc2c2cc(C(=O)c3ccc(Br)cc3)ccc21` is 15-fold lower in IC50: 23300 nM for the first, 1580 nM for the second.

`CCn1c2ccc(C(=O)c3ccccc3)cc2c2c[n+](CC)ccc21` and `CCn1c2ccc(C(=O)c3ccc(Br)cc3)cc2c2c[n+](CC)ccc21` cannot be ordered by IC50: greater than 100000 nM for the first, greater than 100000 nM for the second.

`CCn1c2ccncc2c2cc(C(=O)c3ccc(OC)cc3)ccc21` and `CCn1c2ccncc2c2cc(C(=O)c3cccc(OC)c3)ccc21` are within 1.5-fold of each other in IC50: 2090 nM for the first, 1570 nM for the second.

Compared with `CCn1c2ccncc2c2cc(C(=O)c3ccccc3F)ccc21`, `CCn1c2ccncc2c2cc(C(=O)c3ccc([N+](=O)[O-])cc3)ccc21` is 2.5-fold higher in IC50: 1450 nM for the first, 3680 nM for the second.

molecular target: Tubulin; assay: Inhibition of tubulin polymerization in human K562 cells by fluorometric analysis; conditions: not given
Summary of the method: (§2)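 Tubulin polymerization was run at 37 °C in 80 mM PIPES (pH 6.9) with 20% glycerol, 1 mM GTP, 2.0 mM MgCl2 and 0.5 mM EGTA. It was followed kinetically on a fluorescence plate reader.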

Work on `CCn1c2ccncc2c2cc(C(=O)c3ccc(S(C)(=O)=O)cc3)ccc21` yielded an IC50 of 4.3 µM.

test system: K562; assay: Cytotoxicity against human K562 cells after 48 hrs by MTT assay; type: functional, cell-based; conditions: K562, 48 h; summary of the method: as §1

`CCn1c2ccncc2c2cc(C(=O)c3ccccc3)ccc21` and `Cn1c2ccncc2c2cc(C(=O)c3ccccc3)ccc21` are within 1.5-fold of each other in IC50: 4.96 µM for the first, 4.82 µM for the second.

`CCn1c2ccncc2c2cc(C(=O)c3ccc(S(C)(=O)=O)cc3)ccc21` and `CCn1c2ccncc2c2cc(C(=O)c3ccc(Cl)cc3)ccc21` are within 1.5-fold of each other in IC50: 5.26 µM for the first, 4.69 µM for the second.

Going from `CCn1c2ccncc2c2cc(C(=O)c3ccc(N)cc3)ccc21` to `CCn1c2ccncc2c2cc(C(=O)c3ccc(Br)cc3)ccc21`, the IC50 falls from 13.4 µM to 2.11 µM (6.4-fold).

`CCn1c2ccc(C(=O)c3ccccc3)cc2c2c[n+](CC)ccc21` and `CCn1c2ccc(C(=O)c3ccc(Br)cc3)cc2c2c[n+](CC)ccc21` cannot be ordered by IC50: greater than 100 µM for the first, greater than 100 µM for the second.

`CCn1c2ccncc2c2cc(C(=O)c3ccc(OC)cc3)ccc21` and `CCn1c2ccncc2c2cc(C(=O)c3cccc(OC)c3)ccc21` are within 1.5-fold of each other in IC50: 6.39 µM for the first, 6.42 µM for the second.

`CCn1c2ccncc2c2cc(C(=O)c3ccccc3Cl)ccc21` and `CCn1c2ccncc2c2cc(C(=O)c3ccccc3F)ccc21` are within 1.5-fold of each other in IC50: 13.7 µM for the first, 12.2 µM for the second.

Going from `CCn1c2ccncc2c2cc(C(=O)c3ccc([N+](=O)[O-])cc3)ccc21` to `CC(C)n1c2ccncc2c2cc(C(=O)c3ccccc3)ccc21`, the IC50 falls from 16.8 µM to 6.46 µM (2.6-fold). The second is the more potent here.

test system: A549; assay: Cell cycle arrest in human A549 cells assessed as accumulation at S phase at 2 uM after 48 hrs by flow cytometric analysis; type: functional; conditions: not given
Summary of the method: (§3)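 A549 cells in exponential growth were treated for 48 h, washed twice in PBS and fixed in 75% ethanol. They were then incubated for 0.5 h at 37 °C and stained with propidium iodide for 15 min. DNA content was read on a FACSCalibur flow cytometer.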

Compound `CCn1c2ccncc2c2cc(C(=O)c3ccc(S(C)(=O)=O)cc3)ccc21` has an Activity of 26.59%.

test system: A549; assay: Cytotoxicity against human A549 cells after 48 hrs by MTT assay; type: functional, cell-based; conditions: A549, 48 h; summary of the method: as §1

First: CCn1c2ccncc2c2cc(C(=O)c3ccccc3)ccc21
Second: CCn1c2ccncc2c2cc(C(=O)c3ccccc3Cl)ccc21
The IC50 of the first is 1.8-fold lower: 23.2 µM for the first, 41.4 µM for the second.

`CCn1c2ccncc2c2cc(C(=O)c3ccc(S(C)(=O)=O)cc3)ccc21` and `CCn1c2ccncc2c2cc(C(=O)c3ccc(Cl)cc3)ccc21` are within 1.5-fold of each other in IC50: 24.2 µM for the first, 27.2 µM for the second.

`CCn1c2ccncc2c2cc(C(=O)c3ccc(N)cc3)ccc21` and `CCn1c2ccncc2c2cc(C(=O)c3ccc(Br)cc3)ccc21` are within 1.5-fold of each other in IC50: 49.3 µM for the first, 35.1 µM for the second.

`CCn1c2ccc(C(=O)c3ccccc3)cc2c2c[n+](CC)ccc21` and `CCn1c2ccc(C(=O)c3ccc(Br)cc3)cc2c2c[n+](CC)ccc21` cannot be ordered by IC50: greater than 100 µM for the first, greater than 100 µM for the second.

`CCn1c2ccncc2c2cc(C(=O)c3ccc(OC)cc3)ccc21` and `CCn1c2ccncc2c2cc(C(=O)c3cccc(OC)c3)ccc21` are within 1.5-fold of each other in IC50: 20.5 µM for the first, 21.4 µM for the second.

Compared with `CCn1c2ccncc2c2cc(C(=O)c3ccccc3F)ccc21`, `CCn1c2ccncc2c2cc(C(=O)c3ccc([N+](=O)[O-])cc3)ccc21` is 1.6-fold lower in IC50: 46.8 µM for the first, 29.1 µM for the second. The second is the more potent here.

test system: not listed separately; assay: Cytotoxicity against human SGC cells after 48 hrs by MTT assay; type: functional, cell-based; conditions: not given; summary of the method: as §1

Going from `CCn1c2ccncc2c2cc(C(=O)c3ccccc3)ccc21` to `CCn1c2ccncc2c2cc(C(=O)c3ccccc3Cl)ccc21`, the IC50 rises from 11.8 µM to 38.6 µM (3.3-fold).

Compared with `CCn1c2ccncc2c2cc(C(=O)c3ccc(S(C)(=O)=O)cc3)ccc21`, `CCn1c2ccncc2c2cc(C(=O)c3ccc(Cl)cc3)ccc21` is 2.5-fold higher in IC50: 24.9 µM for the first, 62.5 µM for the second. The first is the more potent here.

Compared with `CCn1c2ccncc2c2cc(C(=O)c3ccc(N)cc3)ccc21`, `CCn1c2ccncc2c2cc(C(=O)c3ccc(Br)cc3)ccc21` is lower in IC50: greater than 100 µM for the first, 34 µM for the second. The second is the more potent here.

`CCn1c2ccc(C(=O)c3ccccc3)cc2c2c[n+](CC)ccc21` and `CCn1c2ccc(C(=O)c3ccc(Br)cc3)cc2c2c[n+](CC)ccc21` cannot be ordered by IC50: greater than 100 µM for the first, greater than 100 µM for the second.

`CCn1c2ccncc2c2cc(C(=O)c3ccc(OC)cc3)ccc21` and `CCn1c2ccncc2c2cc(C(=O)c3cccc(OC)c3)ccc21` are within 1.5-fold of each other in IC50: 17.8 µM for the first, 18.7 µM for the second.

Compared with `CCn1c2ccncc2c2cc(C(=O)c3ccccc3F)ccc21`, `CCn1c2ccncc2c2cc(C(=O)c3ccc([N+](=O)[O-])cc3)ccc21` is higher in IC50: 35.6 µM for the first, greater than 100 µM for the second. The first is the more potent here.

test system: MCF7; assay: Cytotoxicity against human MCF7 cells after 48 hrs by MTT assay; type: functional, cell-based; conditions: MCF7, 48 h; summary of the method: as §1

First: CCn1c2ccncc2c2cc(C(=O)c3ccccc3)ccc21
Second: CCn1c2ccncc2c2cc(C(=O)c3ccccc3Cl)ccc21
The IC50 of the first is 2.5-fold lower: 8.36 µM for the first, 21 µM for the second. The first is the more potent here.

Going from `CCn1c2ccncc2c2cc(C(=O)c3ccc(S(C)(=O)=O)cc3)ccc21` to `CCn1c2ccncc2c2cc(C(=O)c3ccc(Cl)cc3)ccc21`, the IC50 rises from 3.28 µM to 30.6 µM (9.3-fold). The first is the more potent here.

First: CCn1c2ccncc2c2cc(C(=O)c3ccc(N)cc3)ccc21
Second: CCn1c2ccncc2c2cc(C(=O)c3ccc(Br)cc3)ccc21
The IC50 of the first is lower: 5.04 µM for the first, greater than 100 µM for the second.

Compared with `CCn1c2ccc(C(=O)c3ccccc3)cc2c2c[n+](CC)ccc21`, `CCn1c2ccc(C(=O)c3ccc(Br)cc3)cc2c2c[n+](CC)ccc21` is 4.7-fold higher in IC50: 12 µM for the first, 56 µM for the second. The first is the more potent here.

Going from `CCn1c2ccncc2c2cc(C(=O)c3ccc(OC)cc3)ccc21` to `CCn1c2ccncc2c2cc(C(=O)c3cccc(OC)c3)ccc21`, the IC50 rises from 3.85 µM to 9.99 µM (2.6-fold).

`CCn1c2ccncc2c2cc(C(=O)c3ccccc3F)ccc21` and `CCn1c2ccncc2c2cc(C(=O)c3ccc([N+](=O)[O-])cc3)ccc21` are within 1.5-fold of each other in IC50: 4.74 µM for the first, 3.21 µM for the second.

test system: A549; assay: Cell cycle arrest in human A549 cells assessed as accumulation at G2/M phase at 2 uM after 48 hrs by flow cytometric analysis; type: functional; conditions: not given; summary of the method: as §3

For `CCn1c2ccncc2c2cc(C(=O)c3ccc(S(C)(=O)=O)cc3)ccc21`, the Activity was 63.12%.

test system: A549; assay: Cell cycle arrest in human A549 cells assessed as accumulation at G0/G1 phase at 2 uM after 48 hrs by flow cytometric analysis; type: functional; conditions: not given; summary of the method: as §3

Compound `CCn1c2ccncc2c2cc(C(=O)c3ccc(S(C)(=O)=O)cc3)ccc21` has an Activity of 10.29%.

molecular target: Tubulin; assay: Inhibition of tubulin polymerization in human MCF7 cells by fluorometric analysis; conditions: not given; summary of the method: as §2

Work on `CCn1c2ccncc2c2cc(C(=O)c3ccc(S(C)(=O)=O)cc3)ccc21` yielded an IC50 of 4.3 µM.

test system: HCT-116; assay: Cytotoxicity against human HCT116 cells after 48 hrs by MTT assay; type: functional, cell-based; conditions: HCT-116, 48 h; summary of the method: as §1

Compared with `CCn1c2ccncc2c2cc(C(=O)c3ccccc3)ccc21`, `CCn1c2ccncc2c2cc(C(=O)c3ccccc3Cl)ccc21` is 4.9-fold higher in IC50: 8.63 µM for the first, 42.3 µM for the second.

Going from `CCn1c2ccncc2c2cc(C(=O)c3ccc(S(C)(=O)=O)cc3)ccc21` to `CCn1c2ccncc2c2cc(C(=O)c3ccc(Cl)cc3)ccc21`, the IC50 rises from 37.8 µM to 62.6 µM (1.7-fold).

Going from `CCn1c2ccncc2c2cc(C(=O)c3ccc(N)cc3)ccc21` to `CCn1c2ccncc2c2cc(C(=O)c3ccc(Br)cc3)ccc21`, the IC50 falls from 40.6 µM to 24.3 µM (1.7-fold). The second is the more potent here.

`CCn1c2ccc(C(=O)c3ccccc3)cc2c2c[n+](CC)ccc21` and `CCn1c2ccc(C(=O)c3ccc(Br)cc3)cc2c2c[n+](CC)ccc21` cannot be ordered by IC50: greater than 100 µM for the first, greater than 100 µM for the second.

Compared with `CCn1c2ccncc2c2cc(C(=O)c3ccc(OC)cc3)ccc21`, `CCn1c2ccncc2c2cc(C(=O)c3cccc(OC)c3)ccc21` is 2-fold lower in IC50: 70.2 µM for the first, 34.3 µM for the second. The second is the more potent here.

Compared with `CCn1c2ccncc2c2cc(C(=O)c3ccccc3F)ccc21`, `CCn1c2ccncc2c2cc(C(=O)c3ccc([N+](=O)[O-])cc3)ccc21` is 1.6-fold higher in IC50: 35.9 µM for the first, 59.2 µM for the second.

Source: ChEMBL document CHEMBL1759850, “Design, synthesis, and biological evaluation of novel γ-carboline ketones as anticancer agents” (Eur J Med Chem, 2011)
